Laboratory results: ChEMBL document CHEMBL4265871, “Novel alkylated azoles as potent antifungals” (Eur J Med Chem, 2017)
≈ marks a conversion by molar mass, not a printed value.

Tested on: not listed separately
Test: Selectivity index, ratio of EC50 for toxicity in human BEAS2B cells to MIC100 for antifungal activity against Candida albicans ATCC 10231
Assay type: cell-based
Settings: BEAS-2B cells, read-out: Selectivity Index
How it was run: (§1)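 Selectivity index is the EC50 against the mammalian line (A549 or BEAS-2B) divided by the MIC against the given fungal strain.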
CCCCCC(O)(Cn1cncn1)c1ccc(Cl)cc1Cl (configuration not stated) showed a selectivity ratio of 130.

Tested on: Candida albicans
Test: Antifungal activity against ITC and FLC-susceptible Candida albicans ATCC MYA-2876 incubated for 48 hrs by modified CLSI M27-A3 protocol based method
Assay type: functional
Settings: ATCC MYA-2876, 48 h
How it was run: (§2)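 Because these Candida strains show trailing growth, MIC-2 was read, meaning 50% growth inhibition. Caspofungin and voriconazole were tested here; other controls came from earlier work.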
CCCCCC(O)(Cn1cncn1)c1ccc(Cl)cc1Cl (configuration not stated) showed an MIC50 of 3 µM (≈ 0.985 µg/mL).

Tested on: Candida parapsilosis
Test: Antifungal activity against Candida parapsilosis ATCC 22019 incubated for 48 hrs by modified CLSI M27-A3 protocol based method
Assay type: functional
Settings: Lodderomyces parapsilosis, ATCC 22019, 48 h; read-out: MIC100
How it was run: (§3)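 For C. albicans ATCC 10231, C. krusei ATCC 6258 and C. parapsilosis ATCC 22019, MIC-0 was read, meaning complete growth inhibition. For azole controls, MIC-2 (50% growth inhibition) was reported instead. Caspofungin and voriconazole were tested here; other controls came from earlier work.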
Compound CCCCCC(O)(Cn1cncn1)c1ccc(Cl)cc1Cl (configuration not stated) has an MIC of under 0.09 µM.

Tested on: not listed separately
Test: Selectivity index, ratio of EC50 for toxicity in human A549 cells to MIC50 for antifungal activity against ITC and FLC-susceptible Candida albicans ATCC MYA-2876
Assay type: cell-based
Settings: read-out: Selectivity Index
How it was run: as §1
CCCCCC(O)(Cn1cncn1)c1ccc(Cl)cc1Cl (configuration not stated) showed a selectivity ratio of 34.

Tested on: Nakaseomyces glabratus
Test: Antifungal activity against Candida glabrata ATCC 2001 incubated for 48 hrs by modified CLSI M27-A3 protocol based method
Assay type: functional
Settings: ATCC 2001, 48 h
Work on CCCCCC(O)(Cn1cncn1)c1ccc(Cl)cc1Cl (configuration not stated) yielded an MIC50 of 5.9 µM (≈ 1.94 µg/mL).

Tested on: not listed separately
Test: Hemolytic activity in mouse erythrocytes assessed as hemolysis level at 3.9 ug/ml incubated for 1 hr at 37 degC
Assay type: ADME, cell-based, Erythrocyte
Settings: read-out: Activity
How it was run: (§4)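 Mouse erythrocytes incubated 1 h at 37 °C with test agents over 1.95 to 125 µg/mL. Percent lysis is read for each concentration.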
With CCCCCC(O)(Cn1cncn1)c1ccc(Cl)cc1Cl (configuration not stated) the hemolysis at 1 h, 3.9 ug/ml was 0%.

Tested on: not listed separately
Test: Selectivity index, ratio of […] for toxicity in human A549 cells to MIC50 for antifungal activity against Aspergillus nidulans ATCC 38163
Assay type: cell-based
Settings: read-out: Selectivity Index
For CCCCCC(O)(Cn1cncn1)c1ccc(Cl)cc1Cl (configuration not stated), the selectivity ratio was 69.

Tested on: not listed separately
Test: Hemolytic activity in mouse erythrocytes assessed as hemolysis level at 1.95 ug/ml incubated for 1 hr at 37 degC
Assay type: ADME, cell-based, Erythrocyte
Settings: read-out: Activity
How it was run: as §4
CCCCCC(O)(Cn1cncn1)c1ccc(Cl)cc1Cl (configuration not stated) gave a hemolysis at 1 h, 1.95 ug/ml of 0%.

Tested on: not listed separately
Test: Selectivity index, ratio of EC50 for toxicity in human BEAS2B cells to MIC50 for antifungal activity against Candida glabrata ATCC 2001
Assay type: cell-based
Settings: BEAS-2B cells, read-out: Selectivity Index
How it was run: as §1
In the case of CCCCCC(O)(Cn1cncn1)c1ccc(Cl)cc1Cl (configuration not stated), the selectivity ratio is reported as 16.

Tested on: not listed separately
Test: Selectivity index, ratio of EC50 for toxicity in human BEAS2B cells to MIC50 for antifungal activity against ITC and FLC-resistant Candida albicans ATCC 1237
Assay type: cell-based
Settings: BEAS-2B cells, read-out: Selectivity Index
How it was run: as §1
CCCCCC(O)(Cn1cncn1)c1ccc(Cl)cc1Cl (configuration not stated) gave a selectivity ratio of 16.

Tested on: not listed separately
Test: Selectivity index, ratio of EC50 for toxicity in human BEAS2B cells to MIC50 for antifungal activity against Candida krusei ATCC 6258
Settings: BEAS-2B cells
Compound CCCCCC(O)(Cn1cncn1)c1ccc(Cl)cc1Cl (configuration not stated) has a selectivity ratio of 65.

Tested on: not listed separately
Test: Selectivity index, ratio of EC50 for toxicity in human BEAS2B cells to MIC50 for antifungal activity against Candida albicans ATCC 64124
Assay type: cell-based
Settings: BEAS-2B cells, read-out: Selectivity Index
How it was run: as §1
For CCCCCC(O)(Cn1cncn1)c1ccc(Cl)cc1Cl (configuration not stated), the selectivity ratio was 16.

Tested on: Aspergillus nidulans
Test: Antifungal activity against Aspergillus nidulans ATCC 38163 incubated for 48 hrs by CLSI M38-A2 protocol based method
Assay type: functional
Settings: ATCC 38163, 48 h, read-out: MIC100
Work on CCCCCC(O)(Cn1cncn1)c1ccc(Cl)cc1Cl (configuration not stated) yielded an MIC of 1.5 µM (≈ 0.492 µg/mL).

Tested on: not listed separately
Test: Selectivity index, ratio of EC50 for toxicity in human BEAS2B cells to MIC50 for antifungal activity against ITC and FLC-susceptible Candida albicans ATCC MYA-2310
Assay type: cell-based
Settings: BEAS-2B cells, read-out: Selectivity Index
How it was run: (§5)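 Ratio of the compound's EC50 against BEAS-2B cells to its MIC against the named C. albicans strain. […] For C. albicans strains other than ATCC 10231, trailing growth meant MIC-2 was taken, meaning 50% growth inhibition.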
Work on CCCCCC(O)(Cn1cncn1)c1ccc(Cl)cc1Cl (configuration not stated) yielded a selectivity ratio of 16.

Tested on: Candida albicans
Test: Antifungal activity against ITC and FLC-susceptible Candida albicans ATCC MYA-2310 incubated for 48 hrs by modified CLSI M27-A3 protocol based method
Assay type: functional
Settings: ATCC MYA-2310, 48 h
CCCCCC(O)(Cn1cncn1)c1ccc(Cl)cc1Cl (configuration not stated) showed an MIC50 of 5.9 µM (≈ 1.94 µg/mL).

Tested on: not listed separately
Test: Selectivity index, ratio of EC50 for toxicity in human A549 cells to MIC50 for antifungal activity against ITC and FLC-resistant Candida albicans ATCC MYA-90819
Assay type: cell-based
Settings: read-out: Selectivity Index
How it was run: as §1
Work on CCCCCC(O)(Cn1cncn1)c1ccc(Cl)cc1Cl (configuration not stated) yielded a selectivity ratio of 17.

Tested on: not listed separately
Test: Toxicity in human BEAS2B cells assessed as reduction in cell viability incubated for 24 hrs by resazurin dye based assay
Settings: BEAS-2B cells
How it was run: (§6)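 Toxicity tested in the nucleated lines A549 and BEAS-2B to give EC50 values. Selectivity index is EC50 against the mammalian line divided by the MIC against a given fungal strain.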
Compound CCCCCC(O)(Cn1cncn1)c1ccc(Cl)cc1Cl (configuration not stated) has an EC50 at 24 h of over 31.3 µg/mL.

Tested on: not listed separately
Test: Selectivity index, ratio of EC50 for toxicity in human A549 cells to MIC50 for antifungal activity against ITC and FLC-resistant Candida albicans ATCC MYA-1003
Assay type: cell-based
Settings: read-out: Selectivity Index
How it was run: as §1
Work on CCCCCC(O)(Cn1cncn1)c1ccc(Cl)cc1Cl (configuration not stated) yielded a selectivity ratio of 34.

Tested on: not listed separately
Test: Selectivity index, ratio of EC50 for toxicity in human A549 cells to MIC for antifungal activity against Candida parapsilosis ATCC 22019
Settings: not given
In the case of CCCCCC(O)(Cn1cncn1)c1ccc(Cl)cc1Cl (configuration not stated), the selectivity ratio is reported as 1100.

Tested on: not listed separately
Test: Selectivity index, ratio of EC50 for toxicity in human A549 cells to MIC50 for antifungal activity against ITC and FLC-resistant Candida albicans ATCC 1237
Assay type: cell-based
Settings: read-out: Selectivity Index
How it was run: as §1
With CCCCCC(O)(Cn1cncn1)c1ccc(Cl)cc1Cl (configuration not stated) the selectivity ratio was 17.

Tested on: Candida albicans
Test: Antifungal activity against Candida albicans ATCC 64124 incubated for 48 hrs by modified CLSI M27-A3 protocol based method
Assay type: functional
Settings: ATCC 64124, 48 h
For CCCCCC(O)(Cn1cncn1)c1ccc(Cl)cc1Cl (configuration not stated), the MIC50 was 5.9 µM (≈ 1.94 µg/mL).

Tested on: not listed separately
Test: Selectivity index, ratio of EC50 for toxicity in human A549 cells to MIC50 for antifungal activity against Candida albicans ATCC 64124
Assay type: cell-based
Settings: read-out: Selectivity Index
How it was run: as §1
Work on CCCCCC(O)(Cn1cncn1)c1ccc(Cl)cc1Cl (configuration not stated) yielded a selectivity ratio of 17.

Tested on: not listed separately
Test: in vitro
Settings: mouse, mouse erythrocytes
CCCCCC(O)(Cn1cncn1)c1ccc(Cl)cc1Cl (configuration not stated) gave a hemolysis at 1 h, 62.5 ug/ml of 100%.

Tested on: Pichia kudriavzevii
Test: Antifungal activity against Candida krusei ATCC 6258 incubated for 48 hrs by modified CLSI M27-A3 protocol based method
Assay type: functional
Settings: ATCC 6258, 48 h, read-out: MIC100
How it was run: as §3
With CCCCCC(O)(Cn1cncn1)c1ccc(Cl)cc1Cl (configuration not stated) the MIC was 1.5 µM (≈ 0.492 µg/mL).

Tested on: not listed separately
Test: Selectivity index, ratio of EC50 for toxicity in human BEAS2B cells to MIC50 for antifungal activity against ITC and FLC-susceptible Candida albicans ATCC MYA-2876
Assay type: cell-based
Settings: BEAS-2B cells, read-out: Selectivity Index
How it was run: as §5
In the case of CCCCCC(O)(Cn1cncn1)c1ccc(Cl)cc1Cl (configuration not stated), the selectivity ratio is reported as 32.

Tested on: not listed separately
Test: Selectivity index, ratio of EC50 for toxicity in human A549 cells to MIC50 for antifungal activity against Candida krusei ATCC 6258
Settings: not given
With CCCCCC(O)(Cn1cncn1)c1ccc(Cl)cc1Cl (configuration not stated) the selectivity ratio was 69.

Tested on: not listed separately
Test: Selectivity index, ratio of EC50 for toxicity in human BEAS2B cells to MIC50 for antifungal activity against ITC and FLC-resistant Candida albicans ATCC MYA-1003
Assay type: cell-based
Settings: BEAS-2B cells, read-out: Selectivity Index
How it was run: as §1
Work on CCCCCC(O)(Cn1cncn1)c1ccc(Cl)cc1Cl (configuration not stated) yielded a selectivity ratio of 32.

Tested on: Candida albicans
Test: Antifungal activity against ITC and FLC-resistant Candida albicans ATCC MYA-1003 incubated for 48 hrs by modified CLSI M27-A3 protocol based method
Assay type: functional
Settings: ATCC MYA-1003, 48 h
How it was run: as §2
CCCCCC(O)(Cn1cncn1)c1ccc(Cl)cc1Cl (configuration not stated) showed an MIC50 of 3 µM (≈ 0.985 µg/mL).

Tested on: not listed separately
Test: Hemolytic activity in mouse erythrocytes assessed as hemolysis level at 31.3 ug/ml incubated for 1 hr at 37 degC
Assay type: ADME, cell-based, Erythrocyte
Settings: read-out: Activity
How it was run: as §4
For CCCCCC(O)(Cn1cncn1)c1ccc(Cl)cc1Cl (configuration not stated), the hemolysis at 1 h, 31.3 ug/ml was 90.5%.

Tested on: not listed separately
Test: Hemolytic activity in mouse erythrocytes assessed as hemolysis level at 7.8 ug/ml incubated for 1 hr at 37 degC
Assay type: ADME, cell-based, Erythrocyte
Settings: read-out: Activity
How it was run: as §4
CCCCCC(O)(Cn1cncn1)c1ccc(Cl)cc1Cl (configuration not stated) gave a hemolysis at 1 h, 7.8 ug/ml of 0%.

Tested on: not listed separately
Test: Toxicity in human A549 cells assessed as reduction in cell viability incubated for 24 hrs by resazurin dye based assay
Settings: not given
How it was run: as §6
With CCCCCC(O)(Cn1cncn1)c1ccc(Cl)cc1Cl (configuration not stated) the EC50 at 24 h was 33 µg/mL (≈ 101 µM).

Tested on: not listed separately
Test: Selectivity index, ratio of […] for toxicity in human BEAS2B cells to MIC50 for antifungal activity against Aspergillus flavus ATCC MYA-3631
Assay type: cell-based
Settings: BEAS-2B cells, read-out: Selectivity Index
CCCCCC(O)(Cn1cncn1)c1ccc(Cl)cc1Cl (configuration not stated) gave a selectivity ratio of 8.
